ChEMBL document CHEMBL1255466, “Nucleotide selectivity of antibiotic kinases” (Antimicrob Agents Chemother, 2010)

Experiments:
[1] = Ratio of Kcat to Km for APH(3')-3a by PK/LDH-coupled assay in presence of ATP
How it was run: (§1)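 His6-tagged kinase purified by Ni-NTA. […] Nucleotide (ATP or GTP) was varied to start; A340 followed 5 min. Linear initial rates were fitted by nonlinear least squares.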

[2] = Activity at APH(3')-3a by PK/LDH-coupled assay in presence of ATP; how it was run: as §1
[3] = Activity at macrolide 2'-phosphotransferase 1 by PK/LDH-coupled assay
How it was run: (§2)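 Macrolide substrate was varied in the PK/LDH-coupled system (HEPES pH 7.5, KCl, MgCl2, NADH, PEP), with fixed 0.2 mM GTP as donor. Antibiotic was preincubated with enzyme 5 min at 37°C, the reaction was started with nucleotide, and NADH oxidation was read at 340 nm for 5 min. Initial rates were fitted to Michaelis-Menten, or to a substrate-inhibition equation where it applied.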

[4] = Ratio of Kcat to Km for macrolide 2'-phosphotransferase 1 by PK/LDH-coupled assay; how it was run: as §2
[5] = Ratio of Kcat to Km for macrolide 2'-phosphotransferase 1 by PK/LDH-coupled assay in presence of ATP; how it was run: as §1
[6] = Activity at macrolide 2'-phosphotransferase 1 by PK/LDH-coupled assay in presence of ATP; how it was run: as §1
[7] = Activity at macrolide 2'-phosphotransferase 1 by PK/LDH-coupled assay in presence of GTP; how it was run: as §1
[8] = Ratio of Kcat to Km for macrolide 2'-phosphotransferase 1 by PK/LDH-coupled assay in presence of GTP; how it was run: as §1
[9] = Inhibition of macrolide 2'-phosphotransferase 1 by PK/LDH-coupled assay
[10] = Inhibition of APH(3')-3a by PK/LDH-coupled assay
How it was run: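 N-terminally His6-tagged kinase, purified on Ni-NTA. Antibiotic at saturating level, preincubated 5 min at 37°C. Started with ATP or GTP held at Km. AMPPNP or GMPPNP added as 2-fold dilutions. NADH oxidation read at 340 nm over 5 min. IC50 fitted, then converted to Ki.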

Compound | Km [3] [µM] | kcat [3] [s⁻¹] | kcat/Km [4] | also measured
NC[C@@H]1O[C@H](O[C@H]2[C@@H](O)[C@H](O[C@@H]3[C@@H](O)[C@H](N)C[C@H](N)[C@H]3O[C@H]3O[C@H](CN)[C@@H](O)[C@H](O)[C@H]3N)O[C@@H]2CO)[C@H](N)[C@@H](O)[C@@H]1O | – | – | – | kcat/Km [1]: 1.5 ×10⁵ /s/M; Km [2]: 10.6 µM; kcat [2]: 1.59 s⁻¹
CC[C@H]1OC(=O)[C@H](C)[C@@H](O[C@H]2C[C@@](C)(OC)[C@@H](O)[C@H](C)O2)[C@H](C)[C@@H](O[C@@H]2O[C@H](C)C[C@H](N(C)C)[C@H]2O)[C@](C)(OC)C[C@@H](C)C(=O)[C@H](C)[C@@H](O)[C@]1(C)O | 45.9 | 0.311 | 6.77 ×10³ /s/M | –
CC[C@H]1OC(=O)[C@H](C)[C@@H](O[C@H]2C[C@@](C)(OC)[C@@H](O)[C@H](C)O2)[C@H](C)[C@@H](O[C@@H]2O[C@H](C)C[C@H](N(C)C)[C@H]2O)[C@](C)(O)C[C@@H](C)CN(C)[C@H](C)[C@@H](O)[C@]1(C)O | 27.7 | 0.292 | 1.05 ×10⁴ /s/M | –
CC[C@H]1OC(=O)C[C@@H](O)[C@H](C)[C@@H](O[C@@H]2O[C@H](C)[C@@H](O[C@H]3C[C@@](C)(O)[C@@H](O)[C@H](C)O3)[C@H](N(C)C)[C@H]2O)[C@@H](CC=O)C[C@@H](C)C(=O)/C=C/C(C)=C/[C@@H]1CO[C@@H]1O[C@H](C)[C@@H](O)[C@@H](OC)[C@H]1OC | 131 | 0.174 | 1.33 ×10³ /s/M | –
CC[C@H]1OC(=O)[C@H](C)[C@@H](O[C@H]2C[C@@](C)(OC)[C@@H](O)[C@H](C)O2)[C@H](C)[C@@H](O[C@@H]2O[C@H](C)C[C@H](N(C)C)[C@H]2O)[C@](C)(O)C[C@@H](C)C(=O)[C@H](C)[C@@H](O)[C@]1(C)O | 37.2 | 0.279 | 7.52 ×10³ /s/M | kcat/Km [5]: 1.16 ×10¹ /s/M; Km [6]: 1890 µM; kcat [6]: 0.022 s⁻¹; Km [7]: 59.2 µM; kcat [7]: 0.634 s⁻¹; kcat/Km [8]: 1.07 ×10⁴ /s/M
CC[C@H]1OC(=O)[C@H](C)C(=O)[C@H](C)[C@@H](O[C@@H]2O[C@H](C)C[C@H](N(C)C)[C@H]2O)[C@](C)(OC)C[C@@H](C)C(=O)[C@H](C)[C@H]2N(CCCCn3cnc(-c4cccnc4)c3)C(=O)O[C@]12C | 7.4 | 0.152 | 2.07 ×10⁴ /s/M | Ki [9]: 622 µM
Nc1ncnc2c1ncn2[C@@H]1O[C@H](COP(=O)(O)OP(=O)(O)NP(=O)(O)O)[C@@H](O)[C@H]1O | – | – | – | Ki [9]: Not Active; Ki ([10]; read-out: Ki): 14.2 µM
Nc1nc2c(ncn2[C@@H]2O[C@H](COP(=O)(O)OP(=O)(O)NP(=O)(O)O)[C@@H](O)[C@H]2O)c(=O)[nH]1 [PHOSPHOAMINOPHOSPHONIC ACID GUANYLATE ESTER] | – | – | – | Ki [10]: Not Active
SPIRAMYCIN | 478 | 0.2 | 4.19 ×10² /s/M | –
